Experimental data from PubChem BioAssay.
The source made the active and inactive calls.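 Rule for the calls, unless noted: active = viability at or below 30% in both replicate assays; inconclusive = viability at or below 30% in just one of the two assays; inactive = the rest.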

Experiments:
[1] = Her2 expression decrease, cell viability multiplex – SKBR3 breast tumor cells, AlphaScreen, ATP viability, primary screen (AID 461;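 active = Her2 level under about 52% in both replicate screens, with viability over 70% of control, limit read from the data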;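 for Her2 level: lower value means less Her2 protein in the cells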;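 for viability: percent of carrier control wells set as 100% viability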); details: SKBR3 Her2 protein level, 18-24 h, measured here: SKBR3 viability, ATP luminescence, at 10 µM
[2] = target: Receptor tyrosine-protein kinase erbB-2 (Homo sapiens) (UniProt P04626); test: as above; details: 18-24 h, at 10 µM, stronger effect = lower value
[3] = reduced viability of SK-BR-3 breast cancer cells – cell-based, 24 h, human, pilot screen (AID 572;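 active = viability at or below 10% of carrier control in both of two separate runs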;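 note: compound exposure lasted between 18 and 24 h rather than exactly 24 h; 100% = carrier-treated control wells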); details: SK-BR-3 viability, CellTiter-Glo luminescence, at 10 µM, stronger effect = lower value
[4] = HUVEC growth inhibition – cell-based, human, primary screen (AID 575); details: HUVEC proliferation, CellTiter-Glo luminescence, 72 h; at 10 µM; stronger effect = lower value;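 note: 100% = median of untreated cell wells with 0.1% DMSO on each plate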
Procedure, shortened: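 Timing: 72 h treatment at 37 °C; material: HUVEC primary cells; technique: CellTiter-Glo luminescence measuring cellular ATP; controls: vehicle and MePR control wells; measure: percent of median DMSO-control luminescence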

[5] = H69AR cell proliferation blockers – human, duplicate replicates, primary screen (AID 580;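 active = viability at or under a set limit in both replicates, limit being median viability minus 3 SD, cut at about 48% in these data, passing the limit was not always enough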;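 note: 100% = mean luminescence of untreated wells and 0% = no signal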); details: H69AR lung tumor cells viability, ATP luminescence, 72 h; at 10 µM; stronger effect = lower value
[6] = MRP1 drug-resistance reversers in H69AR cells – cell-based, doxorubicin co-treatment, pilot screen (AID 601;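 active = viability loss from added drug above about 55%, and viability with drug at most 40%, in both replicates, limit read from the data, passing the limit was not always enough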); details: CellTiter-Glo, 72 h, at 10 µM; for differential viability (reversal): stronger effect = higher value
[7] = yeast transport mutant growth inhibition pilot in 384-well plates, post-Golgi transport modulator project (AID 636; in the data active = inhibition above about 31%); details: absorbance 615 nm, about 18 h, stronger effect = higher value
[8] = growth suppression of yeast trafficking mutant, preliminary HTS, modulators of trafficking downstream of Golgi apparatus project, 1536-format plate, OD 615 nm (AID 637; in the data active = inhibition above about 30%); details: yeast transport mutant growth, absorbance 615 nm, 18 h; stronger effect = higher value
[9] = H69AR cells + 2 uM doxorubicin, measured here: viability with 2 uM doxorubicin, stronger effect = lower value
[10] = H69AR cells, compound alone cytotoxicity

Receptor tyrosine-protein kinase erbB-2 (Homo sapiens), sequence (P04626 whole entry, looked up): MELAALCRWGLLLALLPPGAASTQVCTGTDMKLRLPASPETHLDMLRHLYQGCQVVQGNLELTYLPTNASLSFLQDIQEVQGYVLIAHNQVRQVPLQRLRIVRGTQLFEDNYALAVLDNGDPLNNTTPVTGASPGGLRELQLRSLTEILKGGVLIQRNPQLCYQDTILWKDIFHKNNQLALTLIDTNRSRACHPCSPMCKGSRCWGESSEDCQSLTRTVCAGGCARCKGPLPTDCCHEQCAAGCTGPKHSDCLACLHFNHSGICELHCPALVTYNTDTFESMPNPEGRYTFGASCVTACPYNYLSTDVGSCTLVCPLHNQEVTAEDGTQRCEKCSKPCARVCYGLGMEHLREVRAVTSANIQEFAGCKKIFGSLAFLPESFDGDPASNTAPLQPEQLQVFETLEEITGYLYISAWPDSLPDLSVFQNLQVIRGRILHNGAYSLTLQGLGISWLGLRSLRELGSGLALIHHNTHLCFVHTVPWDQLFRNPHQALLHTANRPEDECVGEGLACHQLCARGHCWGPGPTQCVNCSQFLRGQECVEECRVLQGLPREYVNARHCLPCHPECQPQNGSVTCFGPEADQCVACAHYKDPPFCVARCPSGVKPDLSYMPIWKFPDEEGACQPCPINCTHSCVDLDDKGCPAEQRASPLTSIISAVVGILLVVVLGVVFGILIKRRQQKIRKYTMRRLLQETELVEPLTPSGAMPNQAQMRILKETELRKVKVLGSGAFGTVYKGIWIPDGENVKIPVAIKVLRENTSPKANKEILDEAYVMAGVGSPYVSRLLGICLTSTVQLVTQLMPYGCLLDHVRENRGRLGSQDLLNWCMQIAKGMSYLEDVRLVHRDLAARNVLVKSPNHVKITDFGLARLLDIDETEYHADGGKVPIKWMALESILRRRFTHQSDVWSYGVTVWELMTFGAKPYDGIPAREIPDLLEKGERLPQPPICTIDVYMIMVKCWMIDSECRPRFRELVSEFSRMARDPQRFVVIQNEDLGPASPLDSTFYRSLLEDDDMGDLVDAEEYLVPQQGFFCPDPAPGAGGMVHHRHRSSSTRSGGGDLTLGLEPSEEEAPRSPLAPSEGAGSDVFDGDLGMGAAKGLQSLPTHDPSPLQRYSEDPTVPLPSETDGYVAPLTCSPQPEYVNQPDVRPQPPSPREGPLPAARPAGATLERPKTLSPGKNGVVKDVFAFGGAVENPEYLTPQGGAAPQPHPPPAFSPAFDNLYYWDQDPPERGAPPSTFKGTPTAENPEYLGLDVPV

SMILES	viability [1] [%]	Her2 level [2]	viability [3]	viability [4]	viability [5]	differential viability (reversal) ([6]; H69AR cells + 2 uM doxorubicin)	viability [6, 9] [%]	viability [6, 10] [%]	inhibition [7]	inhibition [8]
Cc1occc1C(=O)Nc1cccc2ccccc12	86	75.5% (inactive)	86% (inactive)	62.9% (inactive)	73.2% (inactive)	-12.8% (inactive)	86.1	73.2	-1.84% (inactive)	1.77% (inactive)
O=C(NCC(c1cccnc1)N1CCN(c2ccc(F)cc2)CC1)OCc1ccccc1 (stereo not given)	101	66% (inactive)	101% (inactive)	85% (inactive)	91.8% (inactive)	-3.13% (inactive)	95	91.8	-2.57% (inactive)	32.9% (active)
Cc1n[nH]c(C)c1S(=O)(=O)Nc1ccc2c(c1)OCCO2	93	98.5% (inactive)	93% (inactive)	104% (inactive)	104% (inactive)	14.9% (inactive)	89.3	104	-3.42% (inactive)	-4.29% (inactive)
COc1ccccc1OCc1ccc(C(=O)Nc2ccncc2)o1	79.5	92% (inactive)	79.5% (inactive)	84.9% (inactive)	89.4% (inactive)	-0.005% (inactive)	89.4	89.4	-3.07% (inactive)	6.61% (inactive)
COc1ccc(S(=O)(=O)NC2CCCCC2)c(C)c1C	104	91% (inactive)	104% (inactive)	90% (inactive)	96.3% (inactive)	8.58% (inactive)	87.7	96.3	-2.89% (inactive)	-2.9% (inactive)
O=c1c(-c2ccc(F)cc2)coc2c3c(ccc12)OCCO3	100	78.5% (inactive)	100% (inactive)	120% (inactive)	107% (inactive)	20% (inactive)	86.7	107	0.13% (inactive)	-6.73% (inactive)
COc1ccc(S(=O)(=O)Cc2ccc(C(=O)N3CCN(Cc4ccccc4)CC3)o2)cc1	86.5	102% (inactive)	86.5% (inactive)	95% (inactive)	84.9% (inactive)	-0.78% (inactive)	85.6	84.9	-1.41% (inactive)	0.5% (inactive)
Cc1ccc(C)c2[nH]c(=O)c(CCNC(=O)c3ccc(Br)o3)cc12	87	87% (inactive)	87% (inactive)	72.8% (inactive)	89.3% (inactive)	5.93% (inactive)	83.4	89.3	-7.81% (inactive)	-4.6% (inactive)
COc1ccc(NC(=O)C23CCC(C)(C(=O)C2)C3(C)C)cc1 (stereo not given)	92.5	102% (inactive)	92.5% (inactive)	105% (inactive)	102% (inactive)	2.21% (inactive)	99.3	102	-1.07% (inactive)	0.48% (inactive)
Oc1ccc(C=Nc2cccc3ncccc23)c(O)c1	103	84.5% (inactive)	103% (inactive)	80% (inactive)	84.9% (inactive)	-3.45% (inactive)	88.3	84.9	-2.93% (inactive)	0.81% (inactive)
O=S(=O)(Cc1ccccc1)N1CCN(Cc2ccccc2)CC1	84.5	109% (inactive)	84.5% (inactive)	87.3% (inactive)	95.5% (inactive)	15.5% (inactive)	79.9	95.5	-0.13% (inactive)	0.95% (inactive)
Cc1cccc(NC(=O)c2cc3ccccc3o2)c1	142	114% (inactive)	142% (inactive)	75.8% (inactive)	86.3% (inactive)	8.2% (inactive)	78.1	86.3	-7.4% (inactive)	-1.27% (inactive)
NC(=O)CSCc1ccc(Br)cc1	100	91.5% (inactive)	100% (inactive)	98.6% (inactive)	108% (inactive)	0.415% (inactive)	108	108	-4.67% (inactive)	2.62% (inactive)
CCCCn1c(SCC(=O)NCc2ccccc2)nc2ccc(N3CCOCC3)cc2c1=O	80	89.5% (inactive)	80% (inactive)	98.1% (inactive)	74% (inactive)	-5.76% (inactive)	79.8	74	-1.22% (inactive)	1.8% (inactive)
COCc1nnc(NS(=O)(=O)c2ccc(Br)cc2)s1	99.5	92% (inactive)	99.5% (inactive)	108% (inactive)	91.3% (inactive)	-4.46% (inactive)	95.8	91.3	-5.2% (inactive)	-1.75% (inactive)
CCOC(=O)CNC(=O)Cn1cnc2c(nnn2-c2cccc(Cl)c2)c1=O	82.5	109% (inactive)	82.5% (inactive)	105% (inactive)	107% (inactive)	-1.7% (inactive)	108	107	-0.53% (inactive)	-6.83% (inactive)

SMILES	viability [1] [%]	Her2 level [2]	viability [3]	viability [4]	viability [5]	differential viability (reversal) ([6]; H69AR cells + 2 uM doxorubicin)	viability [6, 9] [%]	viability [6, 10] [%]	inhibition [7]	inhibition [8]
Cc1onc(-c2ccccc2)c1C(=O)N1CCN(C(=O)c2ccco2)CC1	98	98.5% (inactive)	98% (inactive)	101% (inactive)	88.4% (inactive)	-2.1% (inactive)	90.5	88.4	-6.67% (inactive)	5.32% (inactive)
COc1ccc(NC(=O)CCNC(=O)Cn2ccc3ccccc3c2=O)c(OC)c1	101	91% (inactive)	101% (inactive)	108% (inactive)	103% (inactive)	14.4% (inactive)	88.1	103	-7.97% (inactive)	7.17% (inactive)
CCN(CC)C(=O)c1ccc(NS(=O)(=O)c2ccccc2)cc1	89.5	130% (inactive)	89.5% (inactive)	111% (inactive)	86.1% (inactive)	-1.12% (inactive)	87.3	86.1	-1.32% (inactive)	-3.44% (inactive)
CCOC(=O)CSc1nc2cc(C(=O)N3CCC(C(N)=O)CC3)ccc2c(=O)n1-c1ccccc1	98	95% (inactive)	98% (inactive)	76.5% (inactive)	100% (inactive)	7.63% (inactive)	92.4	100	-3.95% (inactive)	-4.17% (inactive)
CC(=O)Nc1ccc(NS(=O)(=O)c2ccc(Cl)c(C(=O)O)c2)cc1	106	108% (inactive)	106% (inactive)	100% (inactive)	103% (inactive)	9.96% (inactive)	92.8	103	-4.61% (inactive)	-3.17% (inactive)
CCOc1ccc(N(CC(=O)NCC2CCCO2)S(=O)(=O)c2ccc(OC)c(OC)c2)cc1 (stereo not given)	105	98.5% (inactive)	105% (inactive)	118% (inactive)	116% (inactive)	19.2% (inactive)	96.3	116	-4% (inactive)	-5.97% (inactive)
CC(C)(C)c1nc(CN2CCOCC2)ccc1O	109	96.5% (inactive)	109% (inactive)	106% (inactive)	101% (inactive)	4.21% (inactive)	96.6	101	-7.03% (inactive)	-0.82% (inactive)
CCNCc1cc2cc(C)ccc2[nH]c1=O	106	99% (inactive)	106% (inactive)	80.6% (inactive)	82.7% (inactive)	-7.93% (inactive)	90.6	82.7	-8.78% (inactive)	-7% (inactive)
Cc1cc(Nc2ccccc2F)n2ncnc2n1	101	97.5% (inactive)	101% (inactive)	99% (inactive)	97.1% (inactive)	8.83% (inactive)	88.3	97.1	-0.67% (inactive)	0.16% (inactive)
COc1ccc(C(O)Cn2c(=N)n(CCCN(C)C)c3ccccc32)cc1 (stereo not given)	78.5	102% (inactive)	78.5% (inactive)	90.3% (inactive)	97.5% (inactive)	6.39% (inactive)	91.1	97.5	-0.26% (inactive)	-6.51% (inactive)
CCOc1ccc2c(c1)n(CO)c(=S)n2CO	107	74% (inactive)	107% (inactive)	83.6% (inactive)	89.6% (inactive)	2.06% (inactive)	87.5	89.6	-2.53% (inactive)	0.81% (inactive)
CN1CCN(C(=O)c2cnn3c(C(F)F)cc(C4CC4)nc23)CC1	95	88.5% (inactive)	95% (inactive)	103% (inactive)	94.4% (inactive)	9.3% (inactive)	85.1	94.4	-2.63% (inactive)	3.23% (inactive)
Cc1ccc(S(=O)(=O)NCCNC(=O)C2CCCNC2=O)cc1 (stereo not given)	93.5	86.5% (inactive)	93.5% (inactive)	103% (inactive)	105% (inactive)	12% (inactive)	92.9	105	-4.67% (inactive)	1.8% (inactive)
COCCn1c(C)c(C(=O)O)sc1=S	99	118% (inactive)	99% (inactive)	108% (inactive)	104% (inactive)	12.4% (inactive)	91.3	104	0.79% (inactive)	-6.5% (inactive)
Cc1cccc(-n2ncc3c(N)ncnc32)c1	94.5	83.5% (inactive)	94.5% (inactive)	51.3% (inactive)	98.3% (inactive)	17.7% (inactive)	80.6	98.3	-4.67% (inactive)	-1.31% (inactive)
